The text below walks through data of ChEMBL document CHEMBL2016531, “Identification of NAE Inhibitors Exhibiting Potent Activity in Leukemia Cells: Exploring the Structural Determinants of NAE Specificity” (ACS Med Chem Lett, 2011).

Molecules are shown by their SMILES. Calls of active or inactive are those of the source. The calls are words filed in the database; no cut-off is given here.

Test [1] is filed under the species Homo sapiens. Put plainly: Inhibition of human recombinant NAE assessed as inhibition of NEDD8-UbcH12 complex formation at 1 nM after 1.5 hrs by Western blot analysis. A digest of the protocol: (§1)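 Cell-free gel assay. Purified human recombinant E1 incubated with its matching Ub/Ubl and E2 in 50 mM HEPES pH 7.4, 5 mM MgCl2, 1–20 μM ATP. Inhibitor at 0, 0.001, 0.01, 0.1, 1 or 10 μM, 1.5 h at room temperature. Products resolved by SDS-PAGE, immunoblotted and detected by ECL; densitometry used for semiquantitation.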

For test [2], the species on record is Homo sapiens. Briefly: Inhibition of human recombinant NAE assessed as inhibition of NEDD8-UbcH12 complex formation at 0.001 to 10 uM after 1.5 hrs by Western blot analysis. A digest of the protocol: as §1
The species named for test [3] is Homo sapiens. Put plainly: Inhibition of human recombinant UAE assessed as inhibition of UbcH6-Ub complex formation at 0.001 to 10 uM after 1.5 hrs by Western blot analysis. A digest of the protocol: as §1
For orientation: A western blot detects proteins with antibodies after separation by electrophoresis.

The target of test [4] is SUMO-activating enzyme (Homo sapiens) (UniProt Q9UBE0+Q9UBT2). Put plainly: Inhibition of human recombinant SAE1/2 assessed as inhibition of SUMO1-UbcH9 complex formation at 0.001 to 10 uM after 1.5 hrs by Western blot analysis. The class given is protein-complex assay. The gist of the method:
as §1

For test [5], the target named is Ubiquitin-like modifier-activating enzyme 5 (Homo sapiens) (UniProt Q9GZZ9). Put plainly: Inhibition of human recombinant UBA5 assessed as inhibition of […]-UFM1 complex formation at 10 uM after 1.5 hrs by Western blot analysis. The gist of the method:
as §1

The next test relates to K562. Put plainly: Antiproliferative activity against human K562 cells after 72 hrs by CellTiter-Glo assay. Particulars: K562, 72 h. Format: functional, cell-based. A digest of the protocol: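 K562 leukemia cells exposed to increasing concentrations for 72 h; growth and viability read by CellTiter-Glo luminescence.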
On the technique in general: In ATP-based viability assays light output follows the ATP content of the culture.

The species named for test [6] is Homo sapiens. Briefly: Inhibition of human recombinant NAE assessed as inhibition of NEDD8-UbcH12 complex formation at 10 nM after 1.5 hrs by Western blot analysis. A digest of the protocol:
as §1

The species named for test [7] is Homo sapiens. Briefly: Inhibition of human recombinant NAE assessed as inhibition of NEDD8-UbcH12 complex formation at <10 nM after 1.5 hrs by Western blot analysis. The gist of the method:
as §1

Chain of Ubiquitin-like modifier-activating enzyme 5 (Homo sapiens) (Q9GZZ9 whole entry): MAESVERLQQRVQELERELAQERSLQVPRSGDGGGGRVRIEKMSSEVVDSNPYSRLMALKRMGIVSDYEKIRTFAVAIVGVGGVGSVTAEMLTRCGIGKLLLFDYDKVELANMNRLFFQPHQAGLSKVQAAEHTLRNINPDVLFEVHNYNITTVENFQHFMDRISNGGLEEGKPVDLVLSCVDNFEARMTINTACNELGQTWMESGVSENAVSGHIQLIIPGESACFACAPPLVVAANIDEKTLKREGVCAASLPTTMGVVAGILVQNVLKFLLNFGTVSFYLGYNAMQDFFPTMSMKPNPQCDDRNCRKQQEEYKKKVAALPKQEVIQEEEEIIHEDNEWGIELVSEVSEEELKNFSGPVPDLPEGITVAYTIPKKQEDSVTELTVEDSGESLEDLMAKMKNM

What is called inhibition is the change of the read-out against control, counted positive when it falls. As for `Nc1ncnc2c1ncn2[C@@H]1O[C@H](COS(N)(=O)=O)[C@@H](O)[C@H]1O`, the inhibition in the test listed under Homo sapiens [1] is < 16%.
A word on the EC50: it is the concentration that produces a half-maximal response. For the molecule `NS(=O)(=O)OC[C@H]1O[C@@H](n2cnc3c(NCC4CCCO4)ncnc32)[C@H](O)[C@@H]1O` (stereo partly drawn), the inhibition entry (in the test listed under Homo sapiens [2]; in the test listed under Homo sapiens [3]; in test [4]) was “Active” in each case. Moreover, the inhibition entry in test [5] was “inactive”. Besides, the EC50 in the test with K562 is > 1000 nM.
Consider `NS(=O)(=O)OC[C@H]1O[C@@H](n2cnc3c(Nc4ccccc4)ncnc32)[C@H](O)[C@@H]1O`, for which the inhibition result (in the test filed under Homo sapiens [2]; in the test listed under Homo sapiens [3]; in test [4]) was “Active” each time. The inhibition result in test [5] was “inactive”.
Take `CNc1ncnc2c1ncn2[C@@H]1O[C@H](COS(N)(=O)=O)[C@@H](O)[C@H]1O`: the inhibition entry in the test filed under Homo sapiens [1] is “inactive”. Moreover, the inhibition in the test listed under Homo sapiens [6] was < 76%.
`NS(=O)(=O)OC[C@H]1O[C@@H](n2cnc3c(N[C@@H]4C[C@H]5CCC4C5)ncnc32)[C@H](O)[C@@H]1O`: the inhibition result (in the test listed under Homo sapiens [2]; in the test filed under Homo sapiens [3]; in test [4]) was “Active” each time. Also, in test [5], the inhibition result was “inactive”.
Consider `NS(=O)(=O)OC[C@H]1O[C@@H](n2cnc3c(NCc4cccs4)ncnc32)[C@H](O)[C@@H]1O`, for which the inhibition entry (in the test filed under Homo sapiens [2]; in the test listed under Homo sapiens [3]; in test [4]) was “Active” each time. Besides, the inhibition result in test [5] was “inactive”. Moreover, the inhibition in the test listed under Homo sapiens [6] is 100%. Further, in the test with K562, the response was half-maximal at 114 nM (EC50).
On to `CCN(CC)c1ncnc2c1ncn2[C@@H]1O[C@H](COS(N)(=O)=O)[C@@H](O)[C@H]1O`, for which the inhibition entry (in the test listed under Homo sapiens [2]; in the test filed under Homo sapiens [3]; in test [4]) was “Active” throughout. In addition, the inhibition entry (in test [5]; in the test filed under Homo sapiens [7]) was “inactive” throughout.
Take `COCCNc1ncnc2c1ncn2[C@@H]1O[C@H](COS(N)(=O)=O)[C@@H](O)[C@H]1O`: the EC50 in the test on K562 was > 1000 nM.
Regarding `CC(C)(C)CC(C)(C)Nc1ncnc2c1ncn2[C@@H]1O[C@H](COS(N)(=O)=O)[C@@H](O)[C@H]1O`, the inhibition result (in the test filed under Homo sapiens [2]; in the test filed under Homo sapiens [3]; in test [4]) was “Active” throughout. Besides, the inhibition entry (in test [5]; in the test listed under Homo sapiens [6]) was “inactive” each time. The EC50 in the test on K562 is > 1000 nM.
Take `CCC(C)Nc1ncnc2c1ncn2[C@@H]1O[C@H](COS(N)(=O)=O)[C@@H](O)[C@H]1O` (stereo partly drawn): the inhibition entry (in the test filed under Homo sapiens [2]; in the test listed under Homo sapiens [3]; in test [4]) was “Active” each time. Besides, the inhibition result in test [5] was “inactive”. The inhibition in the test listed under Homo sapiens [6] was < 25%. Further, the EC50 in the test with K562 is > 1000 nM.
Regarding `CN(Cc1ccccc1)c1ncnc2c1ncn2[C@@H]1O[C@H](COS(N)(=O)=O)[C@@H](O)[C@H]1O`, the inhibition result in the test listed under Homo sapiens [7] was “inactive”.
With `NS(=O)(=O)OC[C@H]1O[C@@H](n2cnc3c(NCC4COCCOCCOCCOCCO4)ncnc32)[C@H](O)[C@@H]1O` (stereo partly drawn), the inhibition entry (in the test filed under Homo sapiens [2]; in the test filed under Homo sapiens [3]; in test [4]) was “Active” in each case. Moreover, the inhibition entry in test [5] is “inactive”. In the test with K562, the EC50 is > 1000 nM.
Take `NS(=O)(=O)OC[C@H]1O[C@@H](n2cnc3c(N4CCC5CCCCC5C4)ncnc32)[C@H](O)[C@@H]1O` (stereo partly drawn): the inhibition entry (in the test filed under Homo sapiens [2]; in the test listed under Homo sapiens [3]; in test [4]) was “Active” throughout. For the same molecule, the inhibition entry (in test [5]; in the test filed under Homo sapiens [7]) was “inactive” in each case. The EC50 with K562 is > 1000 nM.
As to `NS(=O)(=O)OC[C@H]1O[C@@H](n2cnc3c(NC4CCCCCCC4)ncnc32)[C@H](O)[C@@H]1O`, the EC50 with K562 amounted to 380 nM.
Consider `NS(=O)(=O)OC[C@H]1O[C@@H](n2cnc3c(NCCCn4ccnc4)ncnc32)[C@H](O)[C@@H]1O`, for which the inhibition result (in the test filed under Homo sapiens [2]; in the test listed under Homo sapiens [3]; in test [4]) was “Active” in each case. In addition, the inhibition result in test [5] was “inactive”.
Regarding `NS(=O)(=O)OC[C@H]1O[C@@H](n2cnc3c(NCCc4cccs4)ncnc32)[C@H](O)[C@@H]1O`, the inhibition entry (in the test filed under Homo sapiens [2]; in the test listed under Homo sapiens [3]; in test [4]) was “Active” in each case. In addition, in test [5], the inhibition result was “inactive”. In the test with K562, this molecule returned an EC50 of 559 nM.
With `CCCNc1ncnc2c1ncn2[C@@H]1O[C@H](COS(N)(=O)=O)[C@@H](O)[C@H]1O`, the inhibition entry (in the test listed under Homo sapiens [2]; in the test filed under Homo sapiens [3]; in test [4]) was “Active” each time. For the same molecule, the inhibition entry (in test [5]; in the test listed under Homo sapiens [1]) was “inactive” in each case. The inhibition in the test filed under Homo sapiens [6] was < 63%.
Turning to `CCCCN(CC)c1ncnc2c1ncn2[C@@H]1O[C@H](COS(N)(=O)=O)[C@@H](O)[C@H]1O`, in the test filed under Homo sapiens [7], the inhibition result was “inactive”.
Regarding `CCCCCCCNc1ncnc2c1ncn2[C@@H]1O[C@H](COS(N)(=O)=O)[C@@H](O)[C@H]1O`, the inhibition result (in the test filed under Homo sapiens [2]; in the test filed under Homo sapiens [3]; in test [4]) was “Active” each time. The inhibition entry (in test [5]; in the test listed under Homo sapiens [1]) was “inactive” each time. For the same molecule, in the test on K562, a half-maximal response (EC50) required 132 nM.
Take `CCCCCC(C)Nc1ncnc2c1ncn2[C@@H]1O[C@H](COS(N)(=O)=O)[C@@H](O)[C@H]1O` (stereo partly drawn): the inhibition result (in the test listed under Homo sapiens [2]; in the test listed under Homo sapiens [3]; in test [4]) was “Active” each time. Further, the inhibition result in test [5] was “inactive”. In the test on K562, the response was half-maximal at 203 nM (EC50).
As for `CCCCCNc1ncnc2c1ncn2[C@@H]1O[C@H](COS(N)(=O)=O)[C@@H](O)[C@H]1O`, in the test listed under Homo sapiens [1], the inhibition is < 62%. Moreover, the EC50 with K562 was determined as 181 nM.
As to `NS(=O)(=O)OC[C@@H]1C[C@@H](n2ccc3c(N[C@H]4CCc5ccccc54)ncnc32)C[C@@H]1O` [PEVONEDISTAT], the inhibition entry (in the test filed under Homo sapiens [2]; in the test listed under Homo sapiens [3]; in test [4]) was “Active” throughout. Besides, the inhibition result in test [5] is “inactive”. This molecule also returned an EC50 in the test with K562 of 108 nM.
Turning to `NS(=O)(=O)OC[C@H]1O[C@@H](n2cnc3c(N4CCOCC4)ncnc32)[C@H](O)[C@@H]1O`, the inhibition entry in the test filed under Homo sapiens [7] was “inactive”.
With `CC(C)CC(C)Nc1ncnc2c1ncn2[C@@H]1O[C@H](COS(N)(=O)=O)[C@@H](O)[C@H]1O` (stereo partly drawn), the inhibition result (in the test filed under Homo sapiens [2]; in the test listed under Homo sapiens [3]; in test [4]) was “Active” in each case. The inhibition result in test [5] is “inactive”.
In the case of `CCCCN(CCCC)c1ncnc2c1ncn2[C@@H]1O[C@H](COS(N)(=O)=O)[C@@H](O)[C@H]1O`, the inhibition entry (in the test filed under Homo sapiens [2]; in the test listed under Homo sapiens [3]; in test [4]) was “Active” each time. For the same molecule, the inhibition entry (in test [5]; in the test listed under Homo sapiens [7]) was “inactive” throughout.
In the case of `CC(C)(C)CCNc1ncnc2c1ncn2[C@@H]1O[C@H](COS(N)(=O)=O)[C@@H](O)[C@H]1O`, the inhibition result (in the test filed under Homo sapiens [2]; in the test filed under Homo sapiens [3]; in test [4]) was “Active” in each case. In addition, the inhibition entry in test [5] was “inactive”. Besides, the inhibition in the test filed under Homo sapiens [6] is < 29%. The EC50 in the test on K562 is 929 nM.
